Data as given in ChEMBL document CHEMBL3227949, “Antimalarials. 4. Trichloronaphthalene amino alcohols” (1979).
Calls of active or inactive are those of the source. The rule behind the calls is not given here.

Tests used:
Plasmodium berghei [1] = test: Antimalarial activity against sc dosed Plasmodium berghei infected in mouse assessed as dose resulting in mean survival time […]; format: functional; settings: read-out: MED
Plasmodium berghei [2] = test: Antimalarial activity against Plasmodium berghei infected in mouse assessed as change in mean survival time at 10 mg/kg, sc administered as single dose 72 hrs after parasite infection (reference value: 6.1 days); format: functional; settings: route subcutaneous
Plasmodium berghei [3] = test: Antimalarial activity against Plasmodium berghei infected in mouse assessed as change in mean survival time at 40 mg/kg, sc administered as single dose 72 hrs after parasite infection (reference value: 6.1 days); format: functional; settings: route subcutaneous
Plasmodium berghei [4] = test: Antimalarial activity against Plasmodium berghei infected in mouse assessed as change in mean survival time at 80 mg/kg, sc administered as single dose 72 hrs after parasite infection (reference value: 6.1 days); format: functional; settings: route subcutaneous
Plasmodium berghei [5] = test: Antimalarial activity against Plasmodium berghei infected in mouse assessed as change in mean survival time at 640 mg/kg, sc administered as single dose 72 hrs after parasite infection (reference value: 6.1 days); format: functional; settings: route subcutaneous
Plasmodium berghei [6] = test: Antimalarial activity against Plasmodium berghei infected in mouse assessed as change in mean survival time at 20 mg/kg, sc administered as single dose 72 hrs after parasite infection (reference value: 6.1 days); format: functional; settings: route subcutaneous
Plasmodium berghei [7] = test: Antimalarial activity against Plasmodium berghei infected in mouse assessed as curing of parasite infection at 320 mg/kg, sc administered as single dose 72 hrs after parasite infection; format: functional, organism-based; set-up: dose 320 mg/kg
How it was run: (§1)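 Mice (five per group) infected with P. berghei were given a single subcutaneous dose 72 h after infection. Increase in mean survival time over infected untreated controls was recorded, and an increase of at least 100% counted as activity. The screen was run by Rane Laboratories.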

Plasmodium berghei [8] = test: Antimalarial activity against Plasmodium berghei infected in mouse assessed as curing of parasite infection at 640 mg/kg, sc administered as single dose 72 hrs after parasite infection; format: functional, organism-based; set-up: dose 640 mg/kg
Plasmodium berghei [9] = test: Antimalarial activity against Plasmodium berghei infected in mouse assessed as curing of parasite infection at 160 mg/kg, sc administered as single dose 72 hrs after parasite infection; format: functional, organism-based; set-up: dose 160 mg/kg; how it was run: as §1

SMILES	minimal effective dose (Plasmodium berghei [1])	MST (Plasmodium berghei [2])	MST (Plasmodium berghei [3])	MST (Plasmodium berghei [4])	MST (Plasmodium berghei [5])	MST (Plasmodium berghei [6])	Activity (Plasmodium berghei [7])	Activity (Plasmodium berghei [8])	Activity (Plasmodium berghei [9])
Cl.OC(c1cc(-c2ccc(Cl)cc2)nc2c(Cl)cc(Cl)cc12)C1CCCCN1 (stereo not given)	5 mg/kg								
Cl.OC(CC1CCCCN1)c1cc(-c2ccc(Cl)cc2)cc2c(Cl)cc(Cl)cc12 (stereo not given)		3.6 days	11.8 days	16.6 days	6 days	9.8 days			
CCCCN(CCCC)CCC(O)c1cc(-c2ccc(Cl)cc2)cc2c(Cl)cc(Cl)cc12.Cl (stereo not given)		2.9 days				12.1 days	Active	Active	Active
CC(=O)O.OC(c1cc(-c2ccc(Cl)cc2)cc2c(Cl)cc(Cl)cc12)C1CCCCN1 (stereo not given)	20 mg/kg	0.5 days				1.1 days			
CCCCN(CCCC)CC(O)c1cc(-c2ccc(Cl)cc2)nc2c(Cl)cc(Cl)cc12.Cl (stereo not given)	10 mg/kg								
CCCCN(CCCC)CC(O)c1cc(-c2ccc(Cl)cc2)cc2c(Cl)cc(Cl)cc12.Cl (stereo not given)	10 mg/kg	7.9 days	10.5 days			9.5 days		Active	
